Results published in ChEMBL document CHEMBL1157627, “A novel insulin secretagogue based on a dinucleoside polyphosphate scaffold” (J Med Chem, 2010).
One block for each molecule: values may come before it.

What was measured:
P2Y purinoceptor 1 [1] = target: T1, P2Y purinoceptor 1 (Homo sapiens, UniProt P47900); test: Agonist activity at P2Y1 receptor expressed in human HEK293 cells; format: functional, cell-based
Pancreas [2] = test: Induction of insulin secretion in isolated rat pancreas; format: functional, tissue-based
Pancreas [3] = test: Induction of insulin secretion in isolated rat pancreas relative to basal level; format: functional
[4] = Stability in human blood assessed as half life; format: ADME, tissue-based
Rattus norvegicus [5] = test: Antihyperglycemic activity against Han Wistar rat assessed as blood glucose level at […], iv after 45 mins by OGTT; format: functional
P2Y purinoceptor 1 [6] = target: T1, P2Y purinoceptor 1; test: Agonist activity at G-protein coupled P2Y1 receptor expressed in human 1321N1 cells assessed as increase in calcium by Fura2 assay; format: functional, cell-based
Method in brief: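 Cell suspensions loaded with fura-2; [Ca2+]i read by dual-excitation spectrofluorometry at 37 °C in 10 mM HEPES-buffered saline pH 7.4 with 1 mM CaCl2 and 1 mM MgCl2. EC50 from maximal [Ca2+]i rise across concentrations; three experiments on separate days.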

[7] = Stability after 3 hrs in presence of alkaline phosphatase; format: ADME; conditions: isolated protein
Method in brief: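 4 mM nucleotide with calf intestine alkaline phosphatase (12.5 units) in 0.1 M Tris-HCl, 0.1 M MgCl2, final pH 9.8, at 37 °C for 3 h. Stopped at 80 °C for 15 min, then weak anion-exchange cleanup and freeze-drying. Residual analogue quantified by change in reverse-phase HPLC peak integration over time.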

Rattus norvegicus [8] = test: Antihyperglycemic activity against Han Wistar rat assessed as increase in insulin level at […], iv after 5 mins relative to basal level; format: functional
Pancreas [9] = test: Increase in insulin secretion in isolated rat pancreas relative to ATP; format: functional
[10] = Stability in human serum assessed as half life of hydrolysis; format: ADME, cell-free
Rattus norvegicus [11] = test: Antihyperglycemic activity against Han Wistar rat assessed as blood glucose level at […], iv after 150 mins by OGTT; format: functional
[12] = Stability in human whole blood assessed as half life; format: ADME, tissue-based
Rattus norvegicus [13] = test: Antihyperglycemic activity against Han Wistar rat assessed as blood glucose level at 1 mg/kg, po after 45 mins by OGTT; format: functional
Method in brief: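 Overnight-fasted male Wistar Han rats, 10-11 weeks old, jugular-cannulated, 5 per group. Glibenclamide 1 mg/kg given orally at t = -30 min, then oral glucose 2 g/kg (3 mL/kg) at t = 0. Tail vein blood glucose read by glucometer over time, compared with saline-treated controls.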

T1 sequence (P47900 whole entry): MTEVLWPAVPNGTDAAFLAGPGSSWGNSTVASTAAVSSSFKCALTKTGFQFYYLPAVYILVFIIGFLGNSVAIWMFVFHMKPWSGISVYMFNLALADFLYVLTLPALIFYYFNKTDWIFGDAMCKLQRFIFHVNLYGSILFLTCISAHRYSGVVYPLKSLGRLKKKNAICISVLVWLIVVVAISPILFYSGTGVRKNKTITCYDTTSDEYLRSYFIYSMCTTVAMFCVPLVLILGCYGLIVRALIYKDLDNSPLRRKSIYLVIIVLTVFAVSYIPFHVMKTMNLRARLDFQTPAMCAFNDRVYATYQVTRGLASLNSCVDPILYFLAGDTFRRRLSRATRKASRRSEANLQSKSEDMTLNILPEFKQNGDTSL

EC50 (P2Y purinoceptor 1 [1]): 2.6 nM
EC50 (Pancreas [2]): 28 nM
Compound: [BH3-]P(=O)(OC[C@H]1O[C@@H](n2cnc3c(N)nc(SC)nc32)[C@H](O)[C@H]1O)OP(=O)([O-])OP(=O)([O-])[O-].[Na+].[Na+].[Na+].[Na+] (stereo not given in full)
fold change (FC) (Pancreas [3]): 9

half-life [4]: 5 min
Compound: Nc1nc2c(ncn2[C@@H]2O[C@H](COP(=O)(O)OP(=O)(O)OP(=O)(O)OP(=O)(O)OC[C@H]3O[C@@H](n4cnc5c(=O)[nH]c(N)nc54)[C@H](O)[C@@H]3O)[C@@H](O)[C@H]2O)c(=O)[nH]1

Compound: CSc1nc(N)c2ncn([C@@H]3O[C@H](COP(=O)([O-])CP(=O)([O-])OP(=O)([O-])OP(=O)([O-])OC[C@H]4O[C@@H](n5cnc6c(N)nc(SC)nc65)[C@H](O)[C@@H]4O)[C@@H](O)[C@H]3O)c2n1.[Na+].[Na+].[Na+].[Na+]
Activity (Rattus norvegicus [5]): 100 mg/dL
EC50 (P2Y purinoceptor 1 [6]; read-out: EC50): 420 nM
Stability [7]: Stable
FC (Rattus norvegicus [8]): 4

Compound: CSc1nc(N)c2ncn([C@@H]3O[C@H](COP(=O)([O-])OP(=O)([O-])CP(=O)([O-])OP(=O)([O-])OC[C@H]4O[C@@H](n5cnc6c(N)nc(SC)nc65)[C@H](O)[C@@H]4O)[C@@H](O)[C@H]3O)c2n1.[Na+].[Na+].[Na+].[Na+]
EC50 (P2Y purinoceptor 1 [6]; read-out: EC50): 460 nM
Stability [7]: Stable

Compound: CSc1nc(N)c2ncn([C@@H]3O[C@H](COP(=O)([O-])CP(=O)([O-])OP(=O)([O-])OC[C@H]4O[C@@H](n5cnc6c(N)nc(SC)nc65)[C@H](O)[C@@H]4O)[C@@H](O)[C@H]3O)c2n1.[Na+].[Na+].[Na+]
EC50 (P2Y purinoceptor 1 [6]; 1321-n1): Not Active
Stability [7]: Stable

EC50 (P2Y purinoceptor 1 [6]; read-out: EC50): 11 nM
Compound: Nc1ncnc2c1ncn2[C@H]1O[C@@H](COP(=O)(O)OP(=O)(O)OP(=O)(O)OC[C@@H]2O[C@H](n3cnc4c(N)ncnc43)[C@@H](O)[C@H]2O)[C@H](O)[C@@H]1O

Compound: CCCCCCSc1nc(N)c2ncn([C@H]3O[C@@H](COP(O)(=S)OP(=O)(O)OP(=O)(O)O)[C@H](O)[C@@H]3O)c2n1 (stereo not given in full)
fold change (FC) (Pancreas [9]): 100

half-life [10]: 726 min
Compound: CSc1nc(N)c2ncn([C@@H]3O[C@H](COP(=O)(O)OP(=O)(O)O)[C@@H](O)[C@H]3O)c2n1 (single isomer, unassigned)

EC50 (P2Y purinoceptor 1 [6]; read-out: EC50): 80 nM
Compound: CSc1nc(N)c2ncn([C@@H]3O[C@H](COP(=O)(O)OP(=O)(O)CP(=O)(O)O)[C@@H](O)[C@H]3O)c2n1 (single isomer, unassigned)
Activity (Rattus norvegicus [11]): 85 mg/dL

EC50 (P2Y purinoceptor 1 [6]; read-out: EC50): 14 nM
Compound: Nc1ncnc2c1ncn2[C@@H]1O[C@H](COP(=O)(O)OP(=O)(O)O)[C@@H](O)[C@H]1O [ADENOSINE DIPHOSPHATE]

half-life [12]: 2 min
Compound: Nc1ncnc2c1ncn2[C@@H]1O[C@H](COP(=O)(O)OP(=O)(O)OP(=O)(O)OP(=O)(O)OC[C@H]2O[C@@H](n3cnc4c(N)ncnc43)[C@H](O)[C@@H]2O)[C@@H](O)[C@H]1O [DIADENOSINE TETRAPHOSPHATE]

Compound: COc1ccc(Cl)cc1C(=O)NCCc1ccc(S(=O)(=O)NC(=O)NC2CCCCC2)cc1 [GLYBURIDE]
Activity (Rattus norvegicus [13]): 63 mg/dL
